Results as given in ChEMBL document CHEMBL5385970, “Design, synthesis, and evaluation of novel ferrostatin derivatives for the prevention of HG-induced VEC ferroptosis” (RSC Med Chem, 2024).
pEC50, pIC50: −log10 of the molar value. In brackets after ≈: the same amount, converted by molar mass. Activity calls are given as the source filed them. The calls are words filed in the database; no cut-off is given here.

How the values were obtained:
[1] = Antioxidant activity assessed as DPPH radical scavenging activity at 50 uM incubated for 30 mins relative to control; assay type: functional
How it was run: (§1)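 DPPH at 100 μM in ethanol (180 μL) mixed with compound in DMSO (20 μL), giving 50 μM final compound. Kept 30 min in the dark at room temperature, then A517 read to obtain DPPH clearance. For IC50, a concentration gradient of compound was tested and the curve fitted.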

[2] = Kinetic solubility of compound in PBS buffer at pH7.4 incubated for; assay type: physicochemical; settings: pH 7.4, read-out: Kinetic_solubility
How it was run: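 DMSO stocks ([…]) were diluted 4 μL into 196 μL of 10 mM PBS pH 7.4, giving final concentrations of 3.13–200 μM. Plate shaken for 10 s and incubated 2 h at 37 °C. Solubility taken as the highest concentration with no measurable turbidity.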

[3] = Antioxidant activity assessed as DPPH radical scavenging activity incubated for 30 mins; assay type: functional; how it was run: as §1
HUVEC [4] = assay: Cytotoxicity against human HUVEC cells assessed as reduction in erastin-induced cell survival at 10 uM measured for 24 hrs by SRB assay; assay type: toxicity, cell-based
How it was run: (§2)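 HUVECs (gelatin-coated dishes, M199 with 20% bovine serum and FGF2, 37 °C, 5% CO2) seeded in 96-well plates and incubated overnight. Treated 24 h with 10 μM erastin alone or with compound (10 μM, or a range of concentrations). Cells fixed with TCA, stained with 0.4% SRB in 1% acetic acid, dissolved in 10 mM Tris pH 10.5, A540 read. Survival computed relative to blank and untreated control. At least three separate experiments.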

HUVEC [5] = assay: Cytotoxicity against human HUVEC cells assessed as high glucose-induced cell survival at 10 uM measured for 24 hrs by SRB assay; assay type: toxicity, cell-based
How it was run: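 HUVECs in M199 with 20% bovine serum and FGF2, plated in 96-well plates, incubated overnight. Exposed to 30 mM high glucose alone or with 10 μM compound for 24 h. Viability by SRB (TCA fixation, 0.4% SRB stain, Tris pH 10.5 solubilisation, A540). Survival expressed relative to blank and untreated control. n = 3.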

HUVEC [6] = assay: Anti-ferroptotic activity against Erastin-induced ferroptosis in human HUVEC cells assessed as cell viability incubated for 24 hrs by SRB assay; assay type: functional, cell-based; how it was run: as §2
[7] = Microsomal stability in mouse liver microsome assessed as half life measured upto 60 mins by LC-MS/MS analysis; assay type: ADME; settings: liver microsomes
[8] = Microsomal stability in rat liver microsome assessed as parent compound remaining measured after 60 mins in absence of NADPH by LC-MS/MS analysis; assay type: ADME; settings: liver microsomes, read-out: Stability
How it was run: (§3)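 Compound at 1 μM final was incubated at 37 °C with liver microsomes (human, rat or mouse) in pH 7.4 buffer, with and without NADPH. Verapamil served as reference. Samples taken at 0–60 min and quenched in acetonitrile with tolbutamide internal standard. Analysed by LC-MS/MS on a C18 column with a water/acetonitrile 0.1% TFA gradient. Parent remaining reported at 60 min; T1/2 also derived.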

HUVEC [9] = assay: Induction of mitochondrial damage in high glucose-induced human HUVEC cells assessed as increase in monomer formation at 10 uM incubated for 24 hrs by JC-1 staining based flow cytometry analysis; assay type: functional, cell-based
HUVEC [10] = assay: Upregulation of GPX4 expression in high glucose-induced human HUVEC cells at 10 uM incubated for 24 hrs by Western blot analysis; assay type: functional, cell-based
How it was run: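 HUVECs exposed 24 h to 30 mM high glucose and 10 μM compound, then lysed in RIPA. Protein by BCA; 15 μg per lane run on 12% SDS-PAGE and blotted to PVDF. Probed with anti-GPX4 (1:1000) and anti-β-actin (1:5000) overnight at 4 °C, detected by ECL, and quantified by densitometry. Untreated cells normalized to 1; n = 3.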

[11] = Microsomal stability in human liver microsome assessed as parent compound remaining measured after 60 mins in absence of NADPH by LC-MS/MS analysis; assay type: ADME; settings: liver microsomes, read-out: Stability; how it was run: as §3
[12] = Microsomal stability in rat liver microsome assessed as parent compound remaining measured after 60 mins in presence of NADPH by LC-MS/MS analysis; assay type: ADME; settings: liver microsomes, read-out: Stability; how it was run: as §3
HUVEC [13] = assay: Anti-ferroptotic activity against human HUVEC cells assessed as decrease in MDA level at 10 uM incubated for 24 hrs; assay type: functional, cell-based
How it was run: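 Cells were HUVECs under 30 mM high glucose with 10 μM compound, 24 h. Lysed in Western/IP lysis buffer and spun 10 000 × g for 10 min. MDA measured by kit in the supernatant and normalized to mg protein. Expressed relative to untreated control set to 1; n = 3.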

[14] = Microsomal stability in human liver microsome assessed as parent compound remaining measured after 60 mins in presence of NADPH by LC-MS/MS analysis; assay type: ADME; settings: liver microsomes, read-out: Stability; how it was run: as §3
HUVEC [15] = assay: Anti-ferroptotic activity against human HUVEC cells assessed as decrease in LPO level at 10 uM incubated for 24 hrs; assay type: functional, cell-based
How it was run: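 HUVECs given 30 mM high glucose plus 10 μM compound for 24 h. Cells collected, extracted and sonicated on ice (3 s on, 7 s off, 3 min total), then spun 8000 × g for 10 min at 4 °C. LPO measured in the supernatant with a kit. Values relative to untreated cells set to 1; n = 3.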

[16] = Microsomal stability in rat liver microsome assessed as half life measured upto 60 mins by LC-MS/MS analysis; assay type: ADME; settings: liver microsomes
[17] = Microsomal stability in mouse liver microsome assessed as parent compound remaining measured after 60 mins in presence of NADPH by LC-MS/MS analysis; assay type: ADME; settings: liver microsomes, read-out: Stability; how it was run: as §3
HUVEC [18] = assay: Anti-ferroptotic activity against human HUVEC cells assessed as decrease in intracellular ferrous ion level at 10 uM incubated for 24 hrs by ferroOrange probe based analysis; assay type: functional, cell-based
How it was run: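 After 24 h with 30 mM high glucose and 10 μM compound, HUVECs were washed three times in serum-free medium. Loaded with 1 μM FerroOrange for 30 min at 37 °C, 5% CO2, then imaged by fluorescence microscopy. Ferrous ion signal quantified relative to untreated control set to 1; n = 3.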

[19] = Microsomal stability in human liver microsome assessed as half life measured upto 60 mins by LC-MS/MS analysis; assay type: ADME; settings: liver microsomes
[20] = Microsomal stability in mouse liver microsome assessed as parent compound remaining measured after 60 mins in absence of NADPH by LC-MS/MS analysis; assay type: ADME; settings: liver microsomes, read-out: Stability; how it was run: as §3
HUVEC [21] = assay: Inhibition of ROS accumulation in high glucose-induced human HUVEC cells at 10 uM incubated for 24 hrs by DCF-DA staining based fluorescence microscopic analysis
HUVEC [22] = assay: Cytotoxicity against human HUVEC cells assessed as reduction in cell viability at 10 uM measured for 24 hrs by SRB assay; assay type: toxicity, cell-based
How it was run: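 HUVECs were grown on gelatin-coated dishes in M199 with 20% bovine serum and 10 IU/mL FGF2 at 37 °C, 5% CO2. Cells were seeded in 96-well plates, incubated overnight, then exposed to compound for 24 h. They were TCA-fixed, stained for 10 min with 0.4% SRB in 1% acetic acid, and dissolved in 10 mM Tris (pH 10.5). A540 survival was calculated relative to blank and control, from at least three experiments.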

solubility kinetic [2]	pIC50 [3]	Compound	Activity [1]	Activity (HUVEC [4])	Activity (HUVEC [5])	pEC50 (HUVEC [6])	other results
6.2 µM (≈ 2.19 µg/mL)	4.33	CCOC(=O)c1ccc(NC2CCCCC2)c(NCc2ccccc2)c1	56.4%				
		O=C(N/N=C/c1ccc(Br)cc1)c1ccc(NC2CCCCC2)c(NCc2ccccc2)c1		Non-Toxic			
22.2 µM (≈ 10 µg/mL)	4.41	N#Cc1cccc(/C=N/NC(=O)c2ccc(NC3CCCCC3)c(NCc3ccccc3)c2)c1	59.6%	Non-Toxic	Non-Toxic	6.21	
		O=C(N/N=C/c1cccc(O)c1O)c1ccc(NC2CCCCC2)c(NCc2ccccc2)c1		Toxic			
20 µM (≈ 9.43 µg/mL)	4.34	O=C(N/N=C/c1cccc([N+](=O)[O-])c1)c1ccc(NC2CCCCC2)c(NCc2ccccc2)c1	53.3%	Non-Toxic	Non-Toxic	6.16	
20 µM (≈ 10.7 µg/mL)	4.42	O=C(N/N=C/c1ccc(OCc2ccccc2)cc1)c1ccc(NC2CCCCC2)c(NCc2ccccc2)c1	65.9%	Non-Toxic	Non-Toxic	6.30	half-life [7]: 9 min; remaining at 1 h [8]: 110%; Activity (HUVEC [9]): Active; Activity (HUVEC [10]): Active; remaining at 1 h [11]: 105%; remaining at 1 h [12]: 1%; Activity (HUVEC [13]): Active; remaining at 1 h [14]: 0.6%; Activity (HUVEC [15]): Active; half-life [16]: 9.1 min; remaining at 1 h [17]: 1%; Activity (HUVEC [18]): Active; half-life [19]: 4.9 min; remaining at 1 h [20]: 38%; Activity (HUVEC [21]): Active
20 µM (≈ 10.7 µg/mL)	4.23	O=C(N/N=C/c1cccc(OCc2ccccc2)c1)c1ccc(NC2CCCCC2)c(NCc2ccccc2)c1	52.2%	Non-Toxic	Non-Toxic	6.17	
		COc1cc(/C=N/NC(=O)c2ccc(NC3CCCCC3)c(NCc3ccccc3)c2)cc(OC)c1		Non-Toxic			
		O=C(N/N=C/c1ccc(F)c([N+](=O)[O-])c1)c1ccc(NC2CCCCC2)c(NCc2ccccc2)c1		Toxic			
28.6 µM (≈ 12.7 µg/mL)	4.25	O=C(N/N=C/c1ccc(O)cc1)c1ccc(NC2CCCCC2)c(NCc2ccccc2)c1	53.3%	Non-Toxic	Non-Toxic	6.10	
		O=C(N/N=C/c1ccc(N2CCCC2)cc1)c1ccc(NC2CCCCC2)c(NCc2ccccc2)c1		Non-Toxic			
		O=C(N/N=C/c1ccc(F)c(Br)c1)c1ccc(NC2CCCCC2)c(NCc2ccccc2)c1		Non-Toxic			
		O=C(N/N=C/c1ccccc1OCc1ccccc1)c1ccc(NC2CCCCC2)c(NCc2ccccc2)c1		Toxic			
		O=C(N/N=C/c1ccc([N+](=O)[O-])cc1)c1ccc(NC2CCCCC2)c(NCc2ccccc2)c1		Non-Toxic			
		O=C(N/N=C/c1ccccc1)c1ccc(NC2CCCCC2)c(NCc2ccccc2)c1		Non-Toxic			
		COc1ccc(/C=N/NC(=O)c2ccc(NC3CCCCC3)c(NCc3ccccc3)c2)c(O)c1		Non-Toxic			
		N#Cc1ccc(/C=N/NC(=O)c2ccc(NC3CCCCC3)c(NCc3ccccc3)c2)cc1		Toxic			
> 200 µM	4.27	CCOC(=O)c1ccc(NC2CCCCC2)c(N)c1	52.5%		Non-Toxic	6.22	half-life [7]: 2.7 min; remaining at 1 h [8]: 4%; remaining at 1 h [11]: 6%; remaining at 1 h [12]: 6.1%; remaining at 1 h [14]: 7.6%; half-life [16]: 18.4 min; remaining at 1 h [17]: 6.6%; half-life [19]: 16.8 min; remaining at 1 h [20]: 5%
		O=C(N/N=C/c1ccc(Cl)c(Cl)c1)c1ccc(NC2CCCCC2)c(NCc2ccccc2)c1		Non-Toxic			
		CCOc1ccccc1-n1c(C(C)N2CCN(C(=O)COc3ccc(Cl)cc3)CC2)nc2ccccc2c1=O (stereo not drawn) [ERASTIN]					Activity (HUVEC [22]): 75%
28.6 µM (≈ 13.2 µg/mL)	4.33	O=C(N/N=C/c1ccc(Cl)cc1)c1ccc(NC2CCCCC2)c(NCc2ccccc2)c1	53.4%	Non-Toxic	Non-Toxic	6.14	
		CN(C)c1ccc(/C=N/NC(=O)c2ccc(NC3CCCCC3)c(NCc3ccccc3)c2)cc1		Non-Toxic			
25 µM (≈ 11.4 µg/mL)	4.26	COc1ccccc1/C=N/NC(=O)c1ccc(NC2CCCCC2)c(NCc2ccccc2)c1	57.4%	Non-Toxic	Non-Toxic	6.19	
